Measurements published in ChEMBL document CHEMBL3872272, “Synthesis and optimization of novel α-phenylglycinamides as selective TRPM8 antagonists” (Bioorg Med Chem, 2017).

Tests used:
[1] = Drug metabolism in rat plasma assessed as hydrolyzation of methyl ester to carboxylic acid; format: ADME, cell-free
[2] = Bioavailability in Sprague-Dawley rat at 10 mg/kg, po administered as single dose by LC-MS/MS method; format: ADME, organism-based; conditions: in vivo
Outline: (§1)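 Single oral (10 mg/kg) or intravenous (1 mg/kg) dose in rats, n = 3. Jugular vein blood taken at 2, 15 and 30 min and 1, 2, 4 and 6 h. Plasma concentrations measured by LC-MS/MS.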

[3] = Plasma concentration in Sprague-Dawley rat model of distension-induced rhythmic bladder contraction at 1 mg/kg, iv measured after 15 mins; format: ADME, organism-based
[4] = Volume of distribution at steady state in Sprague-Dawley rat at 1 mg/kg, iv administered as single dose by LC-MS/MS method; format: ADME, organism-based; conditions: in vivo, read-out: Vdss; outline: as §1
[5] = Cmax in Sprague-Dawley rat at 10 mg/kg, po administered as single dose by LC-MS/MS method; format: ADME, organism-based; set-up: dose 10 mg/kg, route oral; conditions: in vivo; outline: as §1
[6] = Plasma concentration in Sprague-Dawley rat model of distension-induced rhythmic bladder contraction at 10 mg/kg, po measured after 3.5 hrs; format: ADME, organism-based
[7] = Tmax in Sprague-Dawley rat at 10 mg/kg, po administered as single dose by LC-MS/MS method; format: ADME, organism-based; conditions: in vivo; outline: as §1

Row | Drug metabolism [1] | bioavailability [2] [%] | concentration at […] [3] [nM] | Vd [4] [L/kg] | Cmax [5] [nM] | concentration at 3.5 h [6] [nM] | Tmax [7] [min] | Structure (SMILES)
1 | Metabolite_Detected | – | – | – | – | – | – | COC(=O)[C@@H](c1ccccc1)N(Cc1cccc(OC)c1)C(=O)c1ccccc1
2 | – | 59 | 1120 | 1.2 | 3230 | > 1000 | 50 | C[C@H](c1cc(F)cc(F)c1)N(C(=O)c1ccccc1)[C@@H](C(N)=O)c1ccccc1
